High-throughput results deposited in PubChem by several laboratories.
Shown are actives, neighbours in structure and some others; about 2.5% of the full set was active somewhere.
Insulin prom inh = TRM-6 insulin promoter activity inhibition. TRM-6 cells (human fetal islet line), insulin promoter-eGFP reporter, imaging; reporter expression induced with tamoxifen. inhibition, % at 2 µM. hit rate 0.9% among 130,000. AID 1273;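 active means inhibition above the mean plus 3 SD, with well images judged a real hit on visual review, cut at about 60% in these data, passing the limit was not always enough; inconclusive means inhibition over the cutoff but images rejected on review; inactive means inhibition not above the cutoff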
Insulin prom up = MIN6 insulin promoter up-regulation; z-score at 5 µM; hit rate 0.3% among 190,000; MIN6 insulin promoter-GFP reporter, high-content imaging; active compounds read high;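 active means z-score above 3 at 5 µM with at least 500 cells counted in the well; inconclusive means wells under 500 cells, flagged as cytotoxic or low count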
NPY-Y1 antag = NPY-Y1 (human) receptor antagonism; P25929; hit rate 1% among 200,000; inhibition, % at 3.6 µM; HEK293-CNG Y1 cells, membrane potential fluorescence; NPY at EC95, then isoproterenol;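 active means inhibition above the campaign mean inhibition of all tested compounds plus 3 SD, cut at about 20% in these data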;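 further: 0% = DMSO wells given NPY plus isoproterenol and 100% = isoproterenol alone without NPY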
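Test system: HEK293 cells co-expressing NPY Y1 receptor and cyclic-nucleotide gated channel; Also added: NPY (25 nM), isoproterenol (1 µM), Ro 20-1724 (25 µM); Compound dosing: one concentration, 3.6 µM, in 0.4% DMSO; Timing: dye 3 h, compound 60 min room temperature, stimulation 45 min; Technique: Membrane-potential fluorescent dye readout.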
NPY Y2 blocker = antagonists of human neuropeptide Y receptor Y2. P49146. hit rate 0.99% among 140,000. NPY-Y2 expressing cells, antagonist mode. inhibition, % at 2.7 µM. AID 793; in the data active means inhibition above about 17%;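 further: 0% = vehicle with agonist challenge and 100% = reference antagonist with challenge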
Target sequence (P49146 whole entry, looked up): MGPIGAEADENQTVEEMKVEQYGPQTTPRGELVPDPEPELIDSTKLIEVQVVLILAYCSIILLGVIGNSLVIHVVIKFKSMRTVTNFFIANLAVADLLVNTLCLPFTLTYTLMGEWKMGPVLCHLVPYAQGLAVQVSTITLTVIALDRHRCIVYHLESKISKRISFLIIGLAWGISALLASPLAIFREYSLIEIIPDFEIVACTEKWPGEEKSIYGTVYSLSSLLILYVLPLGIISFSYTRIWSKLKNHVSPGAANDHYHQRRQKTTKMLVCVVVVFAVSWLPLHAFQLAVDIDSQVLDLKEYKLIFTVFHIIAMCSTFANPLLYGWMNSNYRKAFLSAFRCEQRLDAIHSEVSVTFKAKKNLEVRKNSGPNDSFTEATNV
NPY1 pot ag = potentiators or agonists of human neuropeptide Y receptor Y1. activation, % at 3.6 µM. P25929. NPY-Y1 expressing cells, potentiator/agonist activation. hit rate 0.37% among 220,000. AID 1304; in the data active means activation above about 33%, passing the limit was not always enough;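 further: cells stimulated with NPY at EC10 then isoproterenol at EC100; 0% = low agonist plus stimulus and 100% = saturating agonist plus stimulus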
NPY-Y2 PAM-ag = human NPY-Y2 potentiation or agonism, primary screen; AID 1359; hit rate 0.45% among 220,000; cells expressing NPY-Y2, potentiator/agonist read-out; activation, % at 3.6 µM; P49146; in the data active means activation above about 27%;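 further: cells stimulated with NPY near EC25 plus isoproterenol at EC100; 0% = vehicle plus submaximal agonist and 100% = vehicle plus saturating agonist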
NPY-Y1 antag ct = counter-screen for NPY-Y2 antagonists: human NPY-Y1 antagonism. shares compounds with NPY Y2 blocker. cell-based NPY-Y1 antagonism counterscreen. inhibition, % at 3.6 µM. hit rate 19% among 710; in the data active means inhibition above about 20%;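 further: cells challenged with NPY then isoproterenol with cAMP sensed through a CNG channel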
NPY-Y2 ant conf = human NPY-Y2 antagonism, confirmation. hit rate 32% among 710. inhibition, % at 2.8 µM. shares compounds with NPY Y2 blocker. HEK293 NPY-Y2 CNG channel, membrane potential fluorescence;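 active means mean inhibition of triplicate wells above the hit cutoff set in the primary screen, cut at about 17% in these data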;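 further: 0% = DMSO with NPY challenge and 100% = BIIE0246 high control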
Numbers without * were called inactive; u = inconclusive; x = no result shown.

SMILES | Insulin prom inh | Insulin prom up | NPY-Y1 antag | NPY Y2 blocker | NPY1 pot ag | NPY-Y2 PAM-ag | NPY-Y1 antag ct | NPY-Y2 ant conf
CCOC(=O)c1ccc(Nc2nc(-c3cccnc3)nc3ccccc23)cc1 | 23 | -1.2 | -1 | 2 | -5 | 1 | x | x
CCC(=O)Nc1nonc1-c1nc2ccccc2n1Cc1cccc2ccccc12 | -92 | x | 19 | 18* | -108 | -57 | 26* | 41*
COc1ccc(-n2c(C)c(C(C)=O)c(C(C)=O)c2C)cc1 | x | -0.31 | 1 | -2 | -3 | -2 | x | x
CCC1=Nc2ccc(Br)cc2C(c2ccccc2)N1CC(=O)OC (configuration not stated) | x | 0.45 | 14 | 23* | 6 | -16 | 13 | 23*
COc1ccc(S(=O)(=O)Nc2nc3ccccc3nc2NCC2CCCO2)cc1 (configuration not stated) | x | -0.26 | x | x | 8 | 3 | x | x
Cc1ccccc1C(=O)c1cccn1CC(=O)NCCN1CCN(c2cccc(C)c2C)CC1 | -53 | -1.2 | 20 | 21* | -61 | -21 | 19 | 25*
CCOCCCn1c(=N)c(C(=O)NCc2ccc3c(c2)OCO3)cc2c(=O)n3ccccc3nc21 | 7 | -0.85 | 19 | 23* | -12 | 6 | 18 | 8
COC(=O)CSc1nc(-c2ccccc2)nc2ccc(F)cc12 | 42 | -0.07 | 4 | -1 | -16 | 2 | x | x
Cc1cc(NC(=O)c2c(F)cccc2F)n(-c2nc3ccccc3[nH]2)n1 | -9 | -1.4 | -1 | 8 | -17 | -6 | x | x
Cc1cccc(-n2c(SCc3cc(=O)n4ccsc4n3)nc3ccccc32)c1 | -7 | x | 4 | 2 | -1 | -23 | x | x
CCCCOC(=O)Nc1nc(C)c(C(=O)OCC)s1 | 29 | 0.61 | 10 | 18* | -25 | -10 | 13 | 6
O=C(Nc1ccc(F)cc1F)c1cc2nc3c(c(C(F)(F)F)n2n1)CCCC3 | 20 | -0.39 | -3 | 0 | -17 | 1 | x | x
CC(C)(C)n1nnnc1C(c1cccs1)N(Cc1ccc(Cl)cc1)CC1CCCO1 (configuration not stated) | x | -1.2 | 11 | 28* | -21 | 2 | 19 | 11
O=C(Nc1ccc(S(=O)(=O)NC2CCCC2)cc1)c1cnccn1 | -19 | x | 2 | 23* | -4 | -10 | 1 | 9
CCc1nc(N[C@H](C(=O)O)C(C)C)c2oc3ccccc3c2n1 | x | 0.35 | x | x | -49 | -22 | x | x
CCN1C(=O)C(O)(CC(=O)c2cccc(-n3cccc3)c2)c2ccccc21 (configuration not stated) | x | 2.7 | -4 | x | 13 | 5 | x | x
C=C1c2ccccc2NC(=O)N1c1ccc(OC)cc1 | x | 0.32 | -4 | x | -3 | -2 | x | x
CC(=O)OCc1c(F)c(F)c(-n2nc(C)cc2C)c(F)c1F | -9 | 0.43 | -2 | 2 | -6 | 19 | x | x
O=C(COC(=O)/C=C/c1cccc(Cl)c1)Nc1ccccc1-c1ccccc1 | 0 | -0.51 | 7 | 19* | -13 | -1 | 21* | 30*
CSc1ccc(CN2CCN(C3CCCC3)C(CCO)C2)cc1 (configuration not stated) | x | -0.02 | 4 | x | -19 | 2 | x | x
COc1ccc(OC)c(C2C(C(=O)N(C)C)=C(C)Nc3nc4ccccc4n32)c1 (configuration not stated) | 5 | -0.02 | -3 | 3 | -7 | 0 | x | x
N#CC(c1ccc(Cl)cc1)c1cccc(Cl)n1 (configuration not stated) | -20 | -0.21 | 8 | x | 4 | 3 | x | x
CC(C)(C)C(=O)Nc1ccc(-c2csnn2)cc1 | x | -0.02 | x | x | 36 | 8 | x | x
C#CCn1c(=NC(=O)c2cccs2)sc2cccc(OC)c21 | x | 0.03 | 16 | 23* | -60 | -52 | 14 | 11
Oc1ccccc1CNc1ccc(Br)cn1 | 32 | -2.2 | 6 | 151* | 8 | 12 | 26* | 52*
SMILES | Insulin prom inh | Insulin prom up | NPY-Y1 antag | NPY Y2 blocker | NPY1 pot ag | NPY-Y2 PAM-ag | NPY-Y1 antag ct | NPY-Y2 ant conf
CCOc1cccc(Nc2cc3n(c(=O)n2)CCc2cc(OC)c(OC)cc2-3)c1 | -13 | -0.12 | 14 | 18* | -37 | -23 | 38* | 65*
CCNCc1nc2cc(Cl)ccc2c(=O)[nH]1 | 0 | 0.16 | 11 | x | 1 | -6 | x | x
COc1cc2c(cc1NC(C)=O)CCCC2 | 14 | x | -5 | 0 | 11 | -2 | x | x
CN(C)CCN(Cc1ccccc1)c1ccnc(N(C)C)c1C#N | -3 | 0.44 | 8 | 4 | 2 | -7 | x | x
Cc1cccc(NC(=O)C(c2cccc([N+](=O)[O-])c2)N2CCCCC2)c1 (configuration not stated) | x | 0.09 | 15 | 17* | -12 | -10 | 16 | 6
Cc1ccc(N(CC(=O)N/N=C/c2cc(C)n(-c3ccccc3)c2C)S(C)(=O)=O)c(C)c1 | -27 | 0.17 | 4 | -1 | -9 | 2 | x | x
O=C(CN1C(=O)NC2(CCSC2)C1=O)NCc1ccccc1 (configuration not stated) | x | -0.25 | 7 | x | 4 | -8 | x | x
Cc1nc(-c2ccccc2)sc1C(=O)CSc1ccc(F)cc1 | 3 | 0.26 | 19 | 20* | -28 | -32 | 21* | 25*
Cc1ccc2c(c1)-c1c(ssc1=S)C(C)(C)N2C(=O)CSc1nncn1C | -35 | -0.33 | -2 | 2 | 10 | 18 | x | x
COc1cccc(-c2nc(CS(=O)(=O)CC(=O)NCc3ccccc3OC)c(C)o2)c1 | x | 0.35 | 20 | 22* | -35 | -15 | 12 | 12
O=C(CN1CCN(c2cccc(C(F)(F)F)c2)CC1)Nc1cccc(C(F)(F)F)c1 | 14 | -0.01 | 5 | 17* | -54 | -11 | 24* | 22*
O=C(NC1CCCCC1)c1cnn2c(C(F)(F)F)cc(-c3ccco3)nc12 | x | -0.74 | 13 | 19* | -25 | 5 | 10 | 3
CC(=O)Nc1nnc(Cc2c[nH]c3ccccc23)s1 | 40 | -0.16 | -4 | x | 11 | 4 | x | x
CCOC(=O)c1c(-c2ccc(C)o2)csc1NC(=O)COC(=O)c1cccs1 | 35 | x | 4 | 20* | -26 | -4 | 5 | 2
CN(CC(=O)Nc1ccc(C#N)cc1)Cc1ccc(Cl)cc1 | x | -1.1 | 3 | 18* | -8 | -7 | 2 | 1
CCCOc1ccc(Br)cc1/C=N/O | -11 | 1.5 | 17 | 18* | -49 | -3 | 21* | 9
Cc1cccc(CSCCNC(=O)COc2ccc(Cl)cc2)c1 | -83 | 0.15 | 12 | 22* | -51 | -18 | 13 | 17*
COc1cc(/C=C/C(=O)O)cc(S(=O)(=O)NCc2ccc3c(c2)OCO3)c1OC | 13 | 0.68 | 8 | x | 10 | -15 | x | x
CCSc1nc2ccc(OC)cc2cc1C#N | -26 | 0.21 | 7 | 21* | -13 | -3 | 13 | 20*
c1ccc(Cc2nnc(-c3ccccc3)o2)cc1 | 33 | x | 10 | 135* | -32 | -12 | 9 | 19*
